Source: ChEMBL document CHEMBL1135770, “Synthesis and transporter binding properties of 3beta-[4'-(phenylalkyl, -phenylalkenyl, and -phenylalkynyl)phenyl]tropane-2beta-carboxylic acid methyl esters: evidence of a remote phenyl binding domain on the dopamine transporter” (J Med Chem, 2002)

What was measured:
[1] = target: T1, Norepinephrine transporter (Rattus norvegicus, UniProt Q9WTR4); test: Tested for the binding affinity towards Norepinephrine transporter in rat cerebral cortex by displacing [3H]nisoxetine radioligand; type: tissue-based
Method in brief: (§1)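 Competition binding with 0.5 nM [³H]nisoxetine as final radioligand concentration.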

[2] = target: T2, Sodium-dependent serotonin transporter (Rattus norvegicus, UniProt P31652); test: Tested for the binding affinity towards Serotonin transporter in rat midbrain tissue by displacing [3H]paroxetine radioligand; type: tissue-based
Method in brief: (§2)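 Competition binding with 0.2 nM [³H]paroxetine as final radioligand concentration.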

[3] = target: Sodium-dependent dopamine transporter (Rattus norvegicus, UniProt P23977); test: 50% Inhibition against dopamine transporter (DAT) in rat striatal tissue by displacing [3H]WIN-35428 radioligand; type: tissue-based, Striatum
Method in brief: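 Competition binding with 0.5 nM [³H]WIN35,428 as final radioligand concentration.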

[4] = target: T2, Sodium-dependent serotonin transporter; test: 50% Inhibition against Serotonin transporter in rat midbrain tissue by displacing [3H]paroxetine radioligand; type: tissue-based; method in brief: as §2
[5] = target: T1, Norepinephrine transporter; test: 50% Inhibition against Norepinephrine transporter in rat cerebral cortex by displacing [3H]nisoxetine radioligand; type: tissue-based; method in brief: as §1

T2 sequence (P31652 whole entry): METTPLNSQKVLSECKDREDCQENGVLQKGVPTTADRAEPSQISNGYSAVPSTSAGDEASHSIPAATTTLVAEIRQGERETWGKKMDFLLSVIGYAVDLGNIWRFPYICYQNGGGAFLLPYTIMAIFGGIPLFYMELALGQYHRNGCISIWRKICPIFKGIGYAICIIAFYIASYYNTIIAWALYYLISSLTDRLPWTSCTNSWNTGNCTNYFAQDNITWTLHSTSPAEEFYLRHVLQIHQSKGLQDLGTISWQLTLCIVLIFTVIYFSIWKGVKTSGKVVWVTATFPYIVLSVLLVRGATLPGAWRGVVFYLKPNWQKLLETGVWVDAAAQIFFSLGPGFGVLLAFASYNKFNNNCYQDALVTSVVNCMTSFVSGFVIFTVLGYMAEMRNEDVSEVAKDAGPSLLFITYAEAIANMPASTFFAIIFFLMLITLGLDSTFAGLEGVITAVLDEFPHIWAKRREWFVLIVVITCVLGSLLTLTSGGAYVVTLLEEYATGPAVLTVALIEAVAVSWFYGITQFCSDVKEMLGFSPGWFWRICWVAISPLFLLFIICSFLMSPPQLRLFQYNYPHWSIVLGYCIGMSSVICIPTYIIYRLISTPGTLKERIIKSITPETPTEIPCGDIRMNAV
T1 sequence (Q9WTR4 whole entry): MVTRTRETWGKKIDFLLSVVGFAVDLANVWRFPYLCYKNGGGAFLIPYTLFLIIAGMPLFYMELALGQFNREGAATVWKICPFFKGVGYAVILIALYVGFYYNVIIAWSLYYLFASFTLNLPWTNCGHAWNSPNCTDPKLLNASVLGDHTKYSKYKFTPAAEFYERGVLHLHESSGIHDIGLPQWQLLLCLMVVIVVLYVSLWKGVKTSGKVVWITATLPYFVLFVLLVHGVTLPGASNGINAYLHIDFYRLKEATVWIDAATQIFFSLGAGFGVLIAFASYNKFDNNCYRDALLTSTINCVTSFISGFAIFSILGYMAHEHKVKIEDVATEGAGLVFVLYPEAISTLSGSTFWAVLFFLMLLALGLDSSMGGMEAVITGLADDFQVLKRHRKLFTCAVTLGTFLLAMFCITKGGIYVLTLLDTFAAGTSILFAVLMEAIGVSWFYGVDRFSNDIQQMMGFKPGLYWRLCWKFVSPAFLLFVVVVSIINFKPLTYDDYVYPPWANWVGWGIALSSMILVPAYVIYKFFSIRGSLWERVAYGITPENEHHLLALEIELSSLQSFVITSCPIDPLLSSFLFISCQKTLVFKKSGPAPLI
Chain of Sodium-dependent dopamine transporter (P23977 whole entry): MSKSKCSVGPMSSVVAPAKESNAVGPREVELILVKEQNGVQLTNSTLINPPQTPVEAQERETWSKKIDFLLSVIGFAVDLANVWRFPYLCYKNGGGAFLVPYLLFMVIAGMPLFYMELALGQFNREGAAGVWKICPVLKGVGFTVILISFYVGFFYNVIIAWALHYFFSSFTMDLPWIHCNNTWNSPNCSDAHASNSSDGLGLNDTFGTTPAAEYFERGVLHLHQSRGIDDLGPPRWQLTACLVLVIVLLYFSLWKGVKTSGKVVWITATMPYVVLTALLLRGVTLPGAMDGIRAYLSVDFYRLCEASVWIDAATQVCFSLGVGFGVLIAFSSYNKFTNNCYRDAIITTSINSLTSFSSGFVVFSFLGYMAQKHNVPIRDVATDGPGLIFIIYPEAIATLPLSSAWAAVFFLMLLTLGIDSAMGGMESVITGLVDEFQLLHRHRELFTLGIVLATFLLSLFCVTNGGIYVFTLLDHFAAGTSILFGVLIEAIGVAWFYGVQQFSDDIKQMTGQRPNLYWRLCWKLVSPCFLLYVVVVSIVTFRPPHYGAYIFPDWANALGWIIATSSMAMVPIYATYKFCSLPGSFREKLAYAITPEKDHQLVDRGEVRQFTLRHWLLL

Row | SMILES | Ki [1] [nM] | Ki [2] [nM] | IC50 [3] [nM] | IC50 [4] [nM] | IC50 [5] [nM]
1 | CCc1ccc([C@H]2C[C@H]3CCC(C2C(=O)OC)N3C)cc1 (stereo partly specified) | 2360 | 2.58 |  |  | 
2 | COC(=O)C1[C@@H](c2ccc(CCc3ccccc3)cc2)CC2CC[C@H]1N2C (stereo partly specified) | 6.5 | 21.3 | 5.14 | 234 | 10.8
3 | COC(=O)C1[C@@H](c2ccc(-c3ccccc3)cc2)CC2CC[C@H]1N2C (stereo partly specified) | 892 | 8.7 | 15.6 | 95.8 | 1480
4 | COC(=O)C1[C@@H](c2ccc(CCCc3ccccc3)cc2)CC2CC[C@H]1N2C (stereo partly specified) | 8500 | 113 | 351 | 1240 | 14200
5 | C/C=C\c1ccc([C@H]2CC3CC[C@H](C2C(=O)OC)N3C)cc1 (stereo partly specified) | 958 | 1.04 | 5.29 | 11.4 | 1590
6 | COC(=O)C1[C@@H](c2ccc(CCCCc3ccccc3)cc2)CC2CC[C@H]1N2C (stereo partly specified) | 1390 | 439 | 228 | 4820 | 2310
7 | COC(=O)C1[C@@H](c2ccc(C#CCCCc3ccccc3)cc2)CC2CC[C@H]1N2C (stereo partly specified) | 2680 | 122 | 300 | 1340 | 4450
8 | COC(=O)C1[C@@H](c2ccc(Cc3ccccc3)cc2)CC2CC[C@H]1N2C (stereo partly specified) | 606 | 658 | 526 | 7240 | 6670
9 | COC(=O)C1=C(c2ccc3ccccc3c2)CC2CCC1N2C (stereo unspecified) | 224 | 31.4 | 5.17 | 345 | 372
10 | CCCc1ccc([C@H]2CC3CC[C@H](C2C(=O)OC)N3C)cc1 (stereo partly specified) | 2360 | 6.4 | 68.5 | 70.4 | 3920
11 | COC(=O)C1[C@@H](c2ccc(C#CCCc3ccccc3)cc2)CC2CC[C@H]1N2C (stereo partly specified) | 885 | 198 | 6.28 | 2180 | 1470
12 | COC(=O)C1[C@@H](c2ccc(/C=C\c3ccccc3)cc2)CC2CC[C@H]1N2C (stereo partly specified) |  |  | 11.7 |  | 
13 | C=C(c1ccccc1)c1ccc([C@H]2CC3CC[C@H](C2C(=O)OC)N3C)cc1 (stereo partly specified) | 4260 | 246 | 474 | 2710 | 7060
14 | COC(=O)C1[C@@H](c2ccc(/C=C/Cc3ccccc3)cc2)CC2CC[C@H]1N2C (stereo partly specified) | 759 | 71 | 15.8 | 781 | 1250
15 | CC#Cc1ccc([C@H]2CC3CC[C@H](C2C(=O)OC)N3C)cc1 (stereo partly specified) | 494 | 1.43 | 2.37 | 15.7 | 820
16 | C=Cc1ccc([C@H]2CC3CC[C@H](C2C(=O)OC)N3C)cc1 (stereo partly specified) | 47 | 0.86 | 1.24 | 9.5 | 78
17 | COC(=O)C1[C@@H](c2ccc(C#Cc3ccccc3)cc2)CC2CC[C@H]1N2C (stereo partly specified) | 209 | 4.3 | 3.7 | 46.8 | 347
18 | COC(=O)C1[C@@H](c2ccc3ccccc3c2)CC2CC[C@H]1N2C (stereo partly specified) | 12.7 | 0.07 | 0.51 | 0.8 | 21.1
19 | COC(=O)C1C(c2ccc3ccccc3c2)CC2CC[C@H]1N2C (stereo partly specified) | 42.3 | 1.05 | 1.1 | 11.4 | 70.2
20 | COC(=O)[C@@H]1C2CC[C@H](C[C@@H]1c1ccccc1)N2C | 55 |  |  |  | 
21 | COC(=O)C1[C@@H](c2ccc(C#CCCCCO)cc2)CC2CC[C@H]1N2C (stereo partly specified) | 5720 | 75 | 57 | 828 | 9500
22 | COC(=O)C1[C@@H](c2ccc(C#CCc3ccccc3)cc2)CC2CC[C@H]1N2C (stereo partly specified) | 16.5 | 1.19 | 1.82 | 13.1 | 27.4
23 | COC(=O)C1C2CC[C@H](C[C@H]1c1ccc(C)cc1)N2C (stereo partly specified) | 36 |  |  |  | 60
24 | COC(=O)C1[C@@H](c2ccc(/C=C/c3ccccc3)cc2)CC2CC[C@H]1N2C (stereo partly specified) | 1180 | 30.5 | 3.09 | 335 | 1960
25 | C#Cc1ccc([C@H]2CC3CC[C@H](C2C(=O)OC)N3C)cc1 (stereo partly specified) | 50.1 | 0.4 | 1.2 | 4.4 | 83.2
